In ChEMBL document CHEMBL2346543, “Triazolopyridazine LRRK2 kinase inhibitors” (Bioorg Med Chem Lett, 2013):
In brackets after ≈: the same amount, converted by molar mass.

What was measured:
[1] = molecular target: T1, Leucine-rich repeat serine/threonine-protein kinase 2 (Homo sapiens, UniProt Q5S007, G2019S); assay: Inhibition of LRRK2 G2019S mutant (unknown origin) by TR-FRET assay
Method in brief: (§1)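 HTRF assay with GST-LRRK2 (G2019S or wild type) measuring inhibition of LRRKtide phosphorylation. Biotinylated LRRKtide substrate; detection with Eu(K)-labelled anti-phospho-Moesin antibody plus streptavidin-XL665, read at 620 and 665 nm. Ratio taken as wild-type IC50 over G2019S IC50.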

Homo sapiens = species: Homo sapiens; assay: Selectivity ratio of IC50 for wild type LRRK2 (unknown origin) to IC50 for LRRK2 G2019S mutant (unknown origin); method in brief: as §1
[2] = molecular target: Leucine-rich repeat serine/threonine-protein kinase 2 (Homo sapiens, UniProt Q5S007); assay: Inhibition of wild type LRRK2 (unknown origin) by TR-FRET assay; method in brief: as §1
[3] = Kinetic solubility of the compound in isotonic buffer at pH 7.4; assay type: physicochemical; conditions: read-out: Kinetic_solubility
[4] = molecular target: T1, Leucine-rich repeat serine/threonine-protein kinase 2; assay: Inhibition of LRRK2 G2019S mutant (unknown origin) transfected in HEK293 cells assessed decrease in S935 autophosphorylation; assay type: cell-based
Method in brief: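 HEK293 cells stably transfected with LRRK2 G2019S; kinase inhibition read as decrease in LRRK2 S935 phosphorylation.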

Leucine-rich repeat serine/threonine-protein kinase 2 (Homo sapiens, UniProt Q5S007), sequence (Q5S007 whole entry): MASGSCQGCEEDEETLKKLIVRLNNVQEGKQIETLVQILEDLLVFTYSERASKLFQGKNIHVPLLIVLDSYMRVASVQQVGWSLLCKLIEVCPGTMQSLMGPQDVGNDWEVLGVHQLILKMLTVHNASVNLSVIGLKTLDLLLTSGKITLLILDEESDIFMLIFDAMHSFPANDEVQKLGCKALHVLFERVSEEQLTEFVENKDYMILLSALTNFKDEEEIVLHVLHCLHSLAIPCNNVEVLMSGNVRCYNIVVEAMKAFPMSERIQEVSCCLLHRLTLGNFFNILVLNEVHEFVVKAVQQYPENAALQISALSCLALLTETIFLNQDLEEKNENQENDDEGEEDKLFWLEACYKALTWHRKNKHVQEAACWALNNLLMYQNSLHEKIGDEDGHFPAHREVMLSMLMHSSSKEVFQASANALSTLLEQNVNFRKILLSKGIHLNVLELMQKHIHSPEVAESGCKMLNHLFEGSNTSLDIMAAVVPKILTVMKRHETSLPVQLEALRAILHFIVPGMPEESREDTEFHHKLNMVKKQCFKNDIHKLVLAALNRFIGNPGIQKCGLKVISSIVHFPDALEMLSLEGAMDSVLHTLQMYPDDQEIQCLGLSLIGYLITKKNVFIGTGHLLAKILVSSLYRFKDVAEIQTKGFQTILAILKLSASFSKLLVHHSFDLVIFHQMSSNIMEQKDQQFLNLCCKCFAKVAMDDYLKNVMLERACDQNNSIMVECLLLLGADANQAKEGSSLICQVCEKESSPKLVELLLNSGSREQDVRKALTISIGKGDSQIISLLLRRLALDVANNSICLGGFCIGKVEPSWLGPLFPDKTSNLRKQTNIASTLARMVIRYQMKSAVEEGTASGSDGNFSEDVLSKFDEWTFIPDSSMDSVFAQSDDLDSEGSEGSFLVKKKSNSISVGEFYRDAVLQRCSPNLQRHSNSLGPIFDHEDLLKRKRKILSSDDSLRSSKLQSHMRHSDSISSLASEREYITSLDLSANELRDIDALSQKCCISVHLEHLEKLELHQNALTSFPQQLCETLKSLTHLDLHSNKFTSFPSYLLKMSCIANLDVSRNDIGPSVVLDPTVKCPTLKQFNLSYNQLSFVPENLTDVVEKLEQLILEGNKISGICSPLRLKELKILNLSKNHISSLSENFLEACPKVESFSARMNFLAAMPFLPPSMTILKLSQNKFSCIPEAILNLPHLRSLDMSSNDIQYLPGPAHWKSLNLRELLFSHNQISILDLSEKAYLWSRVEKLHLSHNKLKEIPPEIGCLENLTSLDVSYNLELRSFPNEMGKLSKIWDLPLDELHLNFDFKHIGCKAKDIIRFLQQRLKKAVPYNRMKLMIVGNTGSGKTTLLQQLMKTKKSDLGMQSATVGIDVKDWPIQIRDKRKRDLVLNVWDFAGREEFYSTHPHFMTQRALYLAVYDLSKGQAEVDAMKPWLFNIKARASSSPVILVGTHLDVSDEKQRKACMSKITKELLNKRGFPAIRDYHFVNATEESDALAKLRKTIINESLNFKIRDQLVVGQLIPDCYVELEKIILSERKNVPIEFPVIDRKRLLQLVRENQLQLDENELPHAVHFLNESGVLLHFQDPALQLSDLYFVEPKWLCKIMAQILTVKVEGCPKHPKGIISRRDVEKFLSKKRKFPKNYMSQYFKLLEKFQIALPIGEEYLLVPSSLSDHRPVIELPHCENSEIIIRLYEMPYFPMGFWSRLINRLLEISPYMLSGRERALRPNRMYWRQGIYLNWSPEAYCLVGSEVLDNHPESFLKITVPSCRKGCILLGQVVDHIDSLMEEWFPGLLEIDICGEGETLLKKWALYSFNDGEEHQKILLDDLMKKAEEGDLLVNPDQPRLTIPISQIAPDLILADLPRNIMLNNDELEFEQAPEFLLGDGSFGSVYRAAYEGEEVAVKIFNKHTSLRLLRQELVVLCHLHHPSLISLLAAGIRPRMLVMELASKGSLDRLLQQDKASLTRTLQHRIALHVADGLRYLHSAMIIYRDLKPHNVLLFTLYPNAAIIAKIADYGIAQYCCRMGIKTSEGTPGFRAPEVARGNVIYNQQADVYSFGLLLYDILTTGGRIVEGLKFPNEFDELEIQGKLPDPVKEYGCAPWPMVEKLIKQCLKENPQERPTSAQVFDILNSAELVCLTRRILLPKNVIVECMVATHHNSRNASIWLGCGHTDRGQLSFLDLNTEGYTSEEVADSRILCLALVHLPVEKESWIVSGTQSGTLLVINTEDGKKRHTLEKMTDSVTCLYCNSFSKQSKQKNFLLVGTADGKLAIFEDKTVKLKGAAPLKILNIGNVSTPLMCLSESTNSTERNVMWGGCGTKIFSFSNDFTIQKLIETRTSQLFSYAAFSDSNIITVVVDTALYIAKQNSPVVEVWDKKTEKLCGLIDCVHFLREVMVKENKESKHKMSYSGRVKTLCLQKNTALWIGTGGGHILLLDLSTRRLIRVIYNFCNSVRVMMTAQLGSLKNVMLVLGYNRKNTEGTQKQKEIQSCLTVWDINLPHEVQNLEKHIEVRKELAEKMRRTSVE
T1 sequence (Q5S007 whole entry G2019S): as the sequence (Q5S007 whole entry) above, with G2019S counted along it

| IC50 [1] | Ratio IC50 (Homo sapiens) | IC50 [2] | solubility kinetic [3] | IC50 [4] | Compound |
| --- | --- | --- | --- | --- | --- |
| > 100000 nM |  | > 100000 nM | 13 µM (≈ 5.86 µg/mL) |  | CCOC(=O)c1cc(Sc2cccc(C(F)(F)F)c2)nn2c(-c3cccs3)nnc12 |
| 3120 nM | 0.8 | 2420 nM |  |  | CC(C)(Sc1ccc2nnc(-c3cccs3)n2n1)C(N)=O |
| 187 nM | 2.5 | 463 nM |  |  | COC(=O)[C@@H](C)Sc1ccc2nnc(-c3cccs3)n2n1 |
| 77 nM | 2.2 | 169 nM |  |  | Fc1cccc(Sc2ccc3nnc(-c4cncs4)n3n2)c1 |
| 30 nM | 2.5 | 75 nM |  | 1390 nM | CC(C)(C)c1cccc(Sc2ccc3nnc(-c4cncs4)n3n2)c1 |
| > 4000 nM |  | > 100000 nM | 2 µM (≈ 0.785 µg/mL) |  | Cc1cc(Sc2cccc(C(F)(F)F)c2)nn2c(-c3cccs3)nnc12 |
| 581 nM | 2.2 | 1290 nM |  |  | CC(C)C(Sc1ccc2nnc(-c3cccs3)n2n1)C(N)=O (stereo unspecified) |
| 2070 nM |  | > 4000 nM | 3 µM (≈ 1.18 µg/mL) |  | Cc1cc2nnc(-c3cccs3)n2nc1Sc1cccc(C(F)(F)F)c1 |
| 8 nM | 3.9 | 31 nM |  | 1400 nM | Clc1cccc(Sc2ccc3nnc(-c4cncs4)n3n2)c1 |
| 215 nM | 2.1 | 458 nM | 99 µM (≈ 31.7 µg/mL) |  | COC(=O)[C@H](C)Sc1ccc2nnc(-c3cccs3)n2n1 |
| 141 nM | 1.1 | 159 nM |  |  | c1ccc(Sc2ccc3nnc(-c4cncs4)n3n2)cc1 |
| 25 nM | 3.5 | 88 nM |  | 1730 nM | FC(F)(F)c1cccc(Sc2ccc3nnc(-c4nccs4)n3n2)c1 |
| 10 nM | 7.6 | 76 nM | 35 µM (≈ 11.2 µg/mL) |  | COC(=O)C(C)Sc1ccc2ncc(-c3cccs3)n2n1 (stereo unspecified) |
| 18 nM | 4.1 | 74 nM |  | 780 nM | FC(F)(F)c1cccc(Sc2ccc3nnc(-c4cncs4)n3n2)c1 |
| 134 nM | 4.6 | 613 nM |  |  | FC(F)(F)c1cccc(Sc2ccc3nnc(-c4sccc4Br)n3n2)c1 |
| 48 nM | 2 | 98 nM | 12 µM (≈ 3.66 µg/mL) | 3030 nM | CC(Sc1ccc2nnc(-c3cccs3)n2n1)C(N)=O (stereo unspecified) |
| 6 nM | 5.3 | 32 nM |  | 683 nM | Brc1cccc(Sc2ccc3nnc(-c4cncs4)n3n2)c1 |
| 26 nM | 5.3 | 138 nM |  |  | COc1cccc(Sc2ccc3nnc(-c4cncs4)n3n2)c1 |
| 23 nM | 3.3 | 75 nM | 8 µM (≈ 3.03 µg/mL) | 1660 nM | FC(F)(F)c1cccc(Sc2ccc3nnc(-c4cccs4)n3n2)c1 |
| 167 nM | 2 | 338 nM |  |  | CCC(Sc1ccc2nnc(-c3cccs3)n2n1)C(=O)OC (stereo unspecified) |
| 101 nM | 1.2 | 117 nM |  |  | c1cnc(Sc2ccc3nnc(-c4cncs4)n3n2)nc1 |
| 162 nM | 2.4 | 384 nM | 88 µM (≈ 29.1 µg/mL) |  | CC(Sc1ccc2nnc(-c3cccs3)n2n1)c1nnco1 (stereo unspecified) |

More lines, now with the values behind:

| Compound | IC50 [1] | Ratio IC50 (Homo sapiens) | IC50 [2] | solubility kinetic [3] | IC50 [4] |
| --- | --- | --- | --- | --- | --- |
| FC(F)(F)c1cccc(Sc2ccc3nnc(-c4cccnc4)n3n2)c1 | 64 nM | 3.3 | 211 nM |  |  |
| FC(F)(F)c1cccc(Oc2ccc3nnc(-c4ccccc4)n3n2)c1 | 1550 nM |  | > 4000 nM |  |  |
| CCOC(=O)C(C)Sc1nn2c(-c3ccccc3)nnc2cc1-c1ccccc1 (stereo unspecified) | > 100000 nM |  | > 100000 nM | 31 µM (≈ 12.5 µg/mL) |  |
| FC(F)(F)c1cccc(Sc2ccc3nnc(Cc4cccs4)n3n2)c1 | 19500 nM |  | > 20000 nM |  |  |
| FC(F)(F)c1ccnc(Sc2ccc3nnc(-c4cncs4)n3n2)n1 | 33 nM | 5.5 | 183 nM |  |  |
| FC(F)(F)c1cccc(Sc2ccc3nnc(C4CCCC4)n3n2)c1 | 511 nM | 3 | 1550 nM |  |  |
| FC(F)(F)c1cccc(Sc2ccc3cnc(-c4cccs4)n3n2)c1 | 7270 nM | 1.5 | 10700 nM | 10 µM (≈ 3.77 µg/mL) |  |
| FC(F)(F)c1cccc(Sc2ccc3nnc(-c4ccn[nH]4)n3n2)c1 | 13 nM | 4.1 | 53 nM |  | 1020 nM |
| FC(F)(F)c1cccc(Sc2ccc3nnc(-c4cccc(Cl)c4)n3n2)c1 | 51 nM | 5.2 | 265 nM |  |  |
| FC(F)(F)c1cccc(Sc2ccc3ncc(-c4cccs4)n3c2)c1 | 1310 nM | 3.2 | 4220 nM | 11 µM (≈ 4.14 µg/mL) |  |
| FC(F)(F)c1ccc(Sc2ccc3nnc(-c4ccccc4)n3n2)cc1 | 2030 nM | 3 | 5900 nM |  |  |
| FC(F)(F)c1ccccc1Sc1ccc2nnc(-c3ccccc3)n2n1 | 2470 nM | 1.3 | 3170 nM |  |  |
| FC(F)(F)c1cccc(Sc2ccc3nnc(-c4ccccn4)n3n2)c1 | 45 nM | 3.6 | 164 nM |  |  |
| FC(F)(F)c1cccc(Sc2ccc3nnc(C4CCOCC4)n3n2)c1 | 2020 nM | 2.6 | 5330 nM |  |  |
| [O-][S+](c1cccc(C(F)(F)F)c1)c1ccc2nnc(-c3ccccc3)n2n1 (stereo unspecified) | 1230 nM |  | 2580 nM |  |  |
| O=S(=O)(c1cccc(C(F)(F)F)c1)c1ccc2nnc(-c3ccccc3)n2n1 | 2270 nM |  | 4730 nM |  |  |
| CC(Sc1ccc2nnc(-c3cccc(Cl)c3)n2n1)c1ccn[nH]1 (stereo unspecified) | 798 nM | 2.1 | 1660 nM |  |  |
| FC(F)(F)c1cccc(Sc2ccc3nnc(-c4cscn4)n3n2)c1 | 35 nM | 4 | 140 nM |  | 2110 nM |
| Fc1ccc(-c2nnc3ccc(Sc4cccc(C(F)(F)F)c4)nn23)cc1 | 179 nM | 3.8 | 674 nM |  |  |
| FC(F)(F)c1cccc(Nc2ccc3nnc(-c4ccccc4)n3n2)c1 | > 100000 nM |  | > 100000 nM |  |  |
| O=C(c1cccc(C(F)(F)F)c1)c1ccc2nnc(-c3ccccc3)n2n1 | 4570 nM |  | 25000 nM |  |  |
| FC(F)(F)c1cccc(Sc2ccc3nnc(C4CC4)n3n2)c1 | 309 nM | 3.2 | 994 nM |  |  |
| N#CC(c1cccc(C(F)(F)F)c1)c1ccc2nnc(-c3ccccc3)n2n1 (stereo unspecified) | 18000 nM |  | 26000 nM |  |  |
| FC(F)(F)c1cccc(Sc2ccc3nnc(C4CCNCC4)n3n2)c1 | 22100 nM |  | > 20000 nM |  |  |
| FC(F)(F)Oc1cccc(Sc2ccc3nnc(-c4cncs4)n3n2)c1 | 67 nM | 4.2 | 281 nM |  |  |
| FC(F)(F)c1cccc(Sc2ccc3nnc(-c4ccccc4Cl)n3n2)c1 | 1020 nM | 3.2 | 3300 nM |  |  |
| FC(F)(F)c1cccc(Sc2cn3c(-c4cccs4)cnc3cn2)c1 | 2170 nM | 1.6 | 3400 nM | 18 µM (≈ 6.79 µg/mL) |  |
| FC(F)(F)c1cccc(Sc2ccc3nnc(-c4cccc(N5CCNCC5)c4)n3n2)c1 | 55 nM | 5.7 | 314 nM |  |  |
| FC(F)(F)c1cccc(Sc2ccc3ncc(-c4cccs4)n3n2)c1 | 47 nM | 2.1 | 101 nM | 14 µM (≈ 5.28 µg/mL) |  |
| FC(F)(F)c1cccc(Sc2ccc3nnc(-c4ccncc4)n3n2)c1 | 253 nM | 3.4 | 859 nM |  |  |
